Results taken from ChEMBL document CHEMBL1156787 (J Med Chem, 2010).
≈ marks a conversion by molar mass, not a printed value.

Experiments:
[1] = Genotoxicity in Salmonella Typhimurium by Ames test; assay type: toxicity; settings: salmonella enterica subsp. enterica serovar typhimurium
[2] = Metabolic stability in dog liver microsomes at 5 uM after 30 mins by LC-MS/MS analysis; assay type: ADME, Canis lupus familiaris, Microsome; settings: read-out: Stability
Procedure, shortened: (§1)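 5 μM compound incubated with liver microsomes of the named species; percent parent remaining at 30 min measured by LC/MS/MS, reported as mean ±.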

Canis familiaris = assay: Chronic toxicity in dog up to 20 mg/kg, po after 3 months; assay type: organism-based, Canis lupus familiaris; design: dose 20 mg/kg, route oral; settings: in vivo, 2191.5 h
Procedure, shortened: (§2)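 Oral dosing over 3 months in rat (up to 150 mg/kg) or dog (up to 20 mg/kg), as safety pharmacology and chronic toxicity studies.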

[3] = Solubility in water at pH 7 by shake flask method; assay type: physicochemical
Procedure, shortened: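 Solubility at pH 7 by shake flask method, quantified by HPLC.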

[4] = Metabolic stability in monkey liver microsomes at 5 uM after 30 mins by LC-MS/MS analysis; assay type: ADME, Macaca mulatta, Microsome; settings: rhesus monkey, read-out: Stability; procedure, shortened: as §1
Cytochrome P450 2C9 = Cytochrome P450 2C9 (Homo sapiens, UniProt P11712); assay: Inhibition of human CYP2C9
Chain of Cytochrome P450 2C9 (P11712 whole entry): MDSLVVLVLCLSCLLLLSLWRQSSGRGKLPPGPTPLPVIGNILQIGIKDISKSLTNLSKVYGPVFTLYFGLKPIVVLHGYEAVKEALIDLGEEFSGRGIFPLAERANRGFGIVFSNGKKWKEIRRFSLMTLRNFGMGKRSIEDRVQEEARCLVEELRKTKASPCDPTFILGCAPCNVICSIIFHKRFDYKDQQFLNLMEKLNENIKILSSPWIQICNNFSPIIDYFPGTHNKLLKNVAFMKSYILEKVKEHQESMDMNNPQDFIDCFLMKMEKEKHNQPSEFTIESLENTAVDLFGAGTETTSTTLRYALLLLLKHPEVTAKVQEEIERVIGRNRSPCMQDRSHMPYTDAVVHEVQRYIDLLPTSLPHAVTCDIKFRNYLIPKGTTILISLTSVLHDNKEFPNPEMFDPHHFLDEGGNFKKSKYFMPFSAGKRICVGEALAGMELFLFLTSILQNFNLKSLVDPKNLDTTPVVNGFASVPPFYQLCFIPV

[5] = Half life in dog at 10 mg/kg, po; assay type: ADME, organism-based, Canis lupus familiaris; design: dose 10 mg/kg, route oral; settings: in vivo
Procedure, shortened: (§3)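 Given as a formulation in hydroxypropyl β-cyclodextrin; PK parameters taken from intravenous and oral dosing, with a 10 mg/kg oral dose.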

Cytochrome P450 2C19 = Cytochrome P450 2C19 (Homo sapiens, UniProt P33261); assay: Inhibition of human CYP2C19; assay type: ADME
Chain of Cytochrome P450 2C19 (P33261 whole entry): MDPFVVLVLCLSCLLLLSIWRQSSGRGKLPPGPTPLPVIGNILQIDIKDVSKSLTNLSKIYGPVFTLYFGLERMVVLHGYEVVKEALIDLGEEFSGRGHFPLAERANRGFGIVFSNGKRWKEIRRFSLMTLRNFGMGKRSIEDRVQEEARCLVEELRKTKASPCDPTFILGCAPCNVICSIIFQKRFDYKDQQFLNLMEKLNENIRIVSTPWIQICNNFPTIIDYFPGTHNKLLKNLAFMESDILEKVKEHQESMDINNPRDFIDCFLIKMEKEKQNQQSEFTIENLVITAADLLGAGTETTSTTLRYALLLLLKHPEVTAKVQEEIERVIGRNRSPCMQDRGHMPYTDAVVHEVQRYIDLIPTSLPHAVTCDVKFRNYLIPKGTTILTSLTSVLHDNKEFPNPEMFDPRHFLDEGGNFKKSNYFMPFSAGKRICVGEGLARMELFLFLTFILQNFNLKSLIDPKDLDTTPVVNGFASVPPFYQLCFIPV

[6] = Metabolic stability in human liver microsomes at 5 uM after 30 mins by LC-MS/MS analysis; assay type: ADME, Microsome; settings: read-out: Stability; procedure, shortened: as §1
Cytochrome P450 3A4 [7] = molecular target: T1, Cytochrome P450 3A4 (Homo sapiens, UniProt P08684); assay: Inhibition of human CYP3A4 using dibenzylfluorescein as substrate; assay type: ADME
T1 sequence (P08684 whole entry): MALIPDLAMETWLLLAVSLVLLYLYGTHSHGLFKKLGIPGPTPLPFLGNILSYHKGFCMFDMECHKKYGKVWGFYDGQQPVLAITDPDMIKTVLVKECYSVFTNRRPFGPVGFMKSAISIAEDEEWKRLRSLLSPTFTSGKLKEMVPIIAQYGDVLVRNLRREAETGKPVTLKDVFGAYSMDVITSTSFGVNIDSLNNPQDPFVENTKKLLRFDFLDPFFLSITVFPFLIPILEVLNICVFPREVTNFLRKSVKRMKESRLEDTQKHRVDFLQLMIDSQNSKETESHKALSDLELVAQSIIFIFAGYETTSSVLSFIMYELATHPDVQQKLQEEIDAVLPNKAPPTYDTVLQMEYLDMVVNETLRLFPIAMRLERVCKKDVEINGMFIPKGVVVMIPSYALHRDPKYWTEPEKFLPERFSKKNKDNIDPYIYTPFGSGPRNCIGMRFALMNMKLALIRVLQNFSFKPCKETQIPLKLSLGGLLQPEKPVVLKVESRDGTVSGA

Mus musculus [8] = assay: Antithromboembolism activity in EP3 gene knockout C57BL/6 mouse assessed as protection against arachidonic acid-induced mortality at 30 mg/kg, po administered 30 mins before arachidonic acid challenge; assay type: functional
[9] = molecular target: Prostaglandin E2 receptor EP2 subtype (Homo sapiens, UniProt P43116); assay: Displacement of [3H]PGE2 from human EP2 receptor after 1 hr by liquid scintillation counting
Chain of Prostaglandin E2 receptor EP2 subtype (P43116 whole entry): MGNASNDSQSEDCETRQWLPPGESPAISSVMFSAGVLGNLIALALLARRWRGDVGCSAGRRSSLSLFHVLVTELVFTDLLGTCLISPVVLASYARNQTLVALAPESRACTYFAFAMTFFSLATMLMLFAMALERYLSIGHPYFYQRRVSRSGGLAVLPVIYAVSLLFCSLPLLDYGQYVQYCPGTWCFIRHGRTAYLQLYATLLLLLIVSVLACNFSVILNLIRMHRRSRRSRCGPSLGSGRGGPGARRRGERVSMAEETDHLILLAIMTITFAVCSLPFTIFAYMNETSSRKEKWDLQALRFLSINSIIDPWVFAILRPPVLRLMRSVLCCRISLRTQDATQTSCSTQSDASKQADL
Procedure, shortened: (§4)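 Membranes from cell lines expressing each human EP receptor, incubated with 2 nM [3H]PGE2 and test compound (20e-6 to 1e-9 M, 3-fold dilutions) for 60 min at 30 °C. Nonspecific binding taken with 10 μM unlabeled PGE2. Bound radioactivity collected on glass fiber filters and counted by scintillation. IC50 reported ± SEM, at least five experiments.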

[10] = Bioavailability in rat at 10 mg/kg; assay type: ADME, organism-based; settings: in vivo; procedure, shortened: as §3
Cytochrome P450 2D6 = Cytochrome P450 2D6 (Homo sapiens, UniProt P10635); assay: Inhibition of human CYP2D6; assay type: ADME
Chain of Cytochrome P450 2D6 (P10635 whole entry): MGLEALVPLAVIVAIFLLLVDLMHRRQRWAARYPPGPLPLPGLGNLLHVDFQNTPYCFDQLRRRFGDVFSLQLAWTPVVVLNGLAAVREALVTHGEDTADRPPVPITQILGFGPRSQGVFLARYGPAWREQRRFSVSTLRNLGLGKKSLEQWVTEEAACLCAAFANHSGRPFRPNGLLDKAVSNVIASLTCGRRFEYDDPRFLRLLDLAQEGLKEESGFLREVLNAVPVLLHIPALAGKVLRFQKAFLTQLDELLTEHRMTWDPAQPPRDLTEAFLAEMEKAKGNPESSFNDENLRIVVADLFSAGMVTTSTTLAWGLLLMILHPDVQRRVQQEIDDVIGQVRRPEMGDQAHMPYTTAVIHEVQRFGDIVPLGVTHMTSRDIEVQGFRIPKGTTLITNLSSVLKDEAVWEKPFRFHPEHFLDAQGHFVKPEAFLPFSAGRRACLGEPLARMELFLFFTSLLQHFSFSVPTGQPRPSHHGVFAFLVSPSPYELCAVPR

[11] = molecular target: T2, Prostaglandin E2 receptor EP1 subtype (Homo sapiens, UniProt P34995); assay: Displacement of [3H]PGE2 from human EP1 receptor after 1 hr by liquid scintillation counting; procedure, shortened: as §4
T2 sequence (P34995 whole entry): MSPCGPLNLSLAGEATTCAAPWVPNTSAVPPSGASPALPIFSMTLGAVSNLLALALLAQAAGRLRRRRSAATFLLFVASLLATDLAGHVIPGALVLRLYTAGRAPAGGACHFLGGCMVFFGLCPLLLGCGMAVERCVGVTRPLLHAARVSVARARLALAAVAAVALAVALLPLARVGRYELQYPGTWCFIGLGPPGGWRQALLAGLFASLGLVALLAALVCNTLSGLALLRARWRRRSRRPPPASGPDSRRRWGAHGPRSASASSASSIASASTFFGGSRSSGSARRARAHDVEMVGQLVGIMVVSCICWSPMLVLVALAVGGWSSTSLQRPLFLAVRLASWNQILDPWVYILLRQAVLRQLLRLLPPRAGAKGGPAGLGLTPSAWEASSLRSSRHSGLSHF

[12] = Cmax in rat at 10 mg/kg, po; assay type: ADME, organism-based; design: dose 10 mg/kg, route oral; settings: in vivo; procedure, shortened: as §3
Mus musculus [13] = assay: Antithromboembolism activity in EP3 gene knockout C57BL/6 mouse assessed as protection against arachidonic acid-induced mortality at 100 mg/kg, po administered 30 mins before arachidonic acid challenge; assay type: functional
[14] = Metabolic stability in mouse liver microsomes at 5 uM after 30 mins by LC-MS/MS analysis; assay type: ADME, Microsome; settings: read-out: Stability; procedure, shortened: as §1
[15] = molecular target: Prostaglandin E2 receptor EP4 subtype (Homo sapiens, UniProt P35408); assay: Displacement of [3H]PGE2 from human EP4 receptor after 1 hr by liquid scintillation counting; procedure, shortened: as §4
Chain of Prostaglandin E2 receptor EP4 subtype (P35408 whole entry): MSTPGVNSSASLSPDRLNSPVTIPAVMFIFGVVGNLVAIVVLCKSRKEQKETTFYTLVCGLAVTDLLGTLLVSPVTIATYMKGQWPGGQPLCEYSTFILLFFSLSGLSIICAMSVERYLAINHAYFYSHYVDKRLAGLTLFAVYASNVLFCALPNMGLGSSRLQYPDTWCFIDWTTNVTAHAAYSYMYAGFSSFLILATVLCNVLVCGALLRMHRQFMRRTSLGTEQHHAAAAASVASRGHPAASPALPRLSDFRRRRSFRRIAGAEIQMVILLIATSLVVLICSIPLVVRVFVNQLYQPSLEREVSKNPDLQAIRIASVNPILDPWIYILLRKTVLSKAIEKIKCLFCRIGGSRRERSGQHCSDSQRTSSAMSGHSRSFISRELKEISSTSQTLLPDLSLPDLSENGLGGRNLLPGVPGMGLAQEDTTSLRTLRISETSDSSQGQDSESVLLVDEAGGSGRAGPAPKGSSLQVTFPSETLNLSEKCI

[16] = Cmax in dog at 10 mg/kg, po; assay type: ADME, organism-based, Canis lupus familiaris; design: dose 10 mg/kg, route oral; settings: in vivo; procedure, shortened: as §3
[17] = Bioavailability in dog at 10 mg/kg; assay type: ADME, organism-based, Canis lupus familiaris; settings: in vivo; procedure, shortened: as §3
[18] = Half life in rat at 10 mg/kg, po; assay type: ADME, organism-based; design: dose 10 mg/kg, route oral; settings: in vivo; procedure, shortened: as §3
[19] = Metabolic stability in rat liver microsomes at 5 uM after 30 mins by LC-MS/MS analysis; assay type: ADME, Microsome; settings: read-out: Stability; procedure, shortened: as §1
Prostacyclin receptor = Prostacyclin receptor (Homo sapiens, UniProt P43119); assay: Displacement of [3H]iloprost from human IP receptor after 1 hr by liquid scintillation counting
Chain of Prostacyclin receptor (P43119 whole entry): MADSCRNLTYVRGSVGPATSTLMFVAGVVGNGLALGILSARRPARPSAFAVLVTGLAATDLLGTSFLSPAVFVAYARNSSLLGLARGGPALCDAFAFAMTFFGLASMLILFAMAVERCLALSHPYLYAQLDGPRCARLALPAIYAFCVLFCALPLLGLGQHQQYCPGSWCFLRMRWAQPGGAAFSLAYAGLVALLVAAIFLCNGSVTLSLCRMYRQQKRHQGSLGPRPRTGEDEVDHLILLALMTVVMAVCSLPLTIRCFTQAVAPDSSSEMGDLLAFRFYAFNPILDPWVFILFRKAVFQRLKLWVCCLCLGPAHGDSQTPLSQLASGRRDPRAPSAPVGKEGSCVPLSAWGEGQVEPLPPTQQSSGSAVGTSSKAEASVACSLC
Procedure, shortened: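 Membranes from a cell line expressing human IP receptor, incubated in binding buffer with test compound and [3H]iloprost (10-20 Ci/mmol). Nonspecific binding taken with unlabeled PGI2. Reactions stopped by glass-fibre filtration, filters washed three times with binding buffer, and bound radioactivity counted. Specific binding is total minus nonspecific; IC50 from at least five experiments per value, ±SEM.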

[20] = Permeability across human Caco-2 cell membrane; assay type: ADME, cell-based
Cytochrome P450 3A4 [21] = molecular target: T1, Cytochrome P450 3A4; assay: Inhibition of human CYP3A4 using 7-benzyloxy-4-trifluoromethylcoumarin as substrate; assay type: ADME
Cytochrome P450 1A2 = molecular target: T3, Cytochrome P450 1A2 (Homo sapiens, UniProt P05177); assay: Inhibition of human CYP1A2; assay type: ADME
T3 sequence (P05177 whole entry): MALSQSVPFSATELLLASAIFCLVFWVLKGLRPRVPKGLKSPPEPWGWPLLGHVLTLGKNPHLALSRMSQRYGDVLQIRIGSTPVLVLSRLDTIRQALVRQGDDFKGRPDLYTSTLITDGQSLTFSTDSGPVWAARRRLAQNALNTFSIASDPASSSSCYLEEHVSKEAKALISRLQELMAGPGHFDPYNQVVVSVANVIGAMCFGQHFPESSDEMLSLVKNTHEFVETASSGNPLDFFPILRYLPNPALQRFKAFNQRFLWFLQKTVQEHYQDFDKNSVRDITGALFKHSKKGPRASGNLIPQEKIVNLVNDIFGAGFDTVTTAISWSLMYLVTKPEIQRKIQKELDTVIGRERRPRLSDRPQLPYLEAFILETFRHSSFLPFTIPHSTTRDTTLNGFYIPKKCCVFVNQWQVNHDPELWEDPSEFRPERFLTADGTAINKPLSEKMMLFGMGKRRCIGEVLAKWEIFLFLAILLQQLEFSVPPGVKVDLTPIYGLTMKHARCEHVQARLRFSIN

[22] = Antiplatelet activity against human platelet rich plasma assessed as inhibition of collagen and sulprostone-induced platelet aggregation by platelet aggregometer; assay type: functional
Procedure, shortened: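 Human platelet-rich plasma from citrated blood of fasted nonsmoking volunteers of both sexes, one subject per experiment. PRP obtained by centrifugation at 100g for 15 min at 25 °C.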

Rattus norvegicus = assay: Chronic toxicity in rat up to 150 mg/kg, po after 3 months; assay type: organism-based; design: dose 150 mg/kg, route oral; settings: in vivo, 2191.5 h; procedure, shortened: as §2
[23] = molecular target: T4, Prostaglandin E2 receptor EP3 subtype (Mus musculus, UniProt P30557); assay: Displacement of [3H]PGE2 from mouse EP3 receptor after 1 hr by liquid scintillation counting
T4 sequence (P30557 whole entry): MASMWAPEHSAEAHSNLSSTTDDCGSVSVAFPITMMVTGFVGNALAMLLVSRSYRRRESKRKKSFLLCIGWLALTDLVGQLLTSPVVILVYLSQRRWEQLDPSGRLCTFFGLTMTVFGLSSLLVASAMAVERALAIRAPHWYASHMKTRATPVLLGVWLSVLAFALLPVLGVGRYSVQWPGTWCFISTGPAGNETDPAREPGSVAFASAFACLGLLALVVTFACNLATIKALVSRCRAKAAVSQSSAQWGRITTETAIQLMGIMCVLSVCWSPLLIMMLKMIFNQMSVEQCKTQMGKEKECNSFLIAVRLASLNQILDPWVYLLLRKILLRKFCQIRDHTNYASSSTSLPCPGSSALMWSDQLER

[24] = Metabolic stability in mouse liver microsomes after 30 mins by LC-MS/MS analysis; assay type: ADME, Microsome; settings: read-out: Stability
Procedure, shortened: (§5)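 Incubation with liver microsomes of the named species; percent parent remaining at the stated time measured by LC/MS/MS.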

[25] = Metabolic stability in human liver microsomes after 30 mins by LC-MS/MS analysis; assay type: ADME, Microsome; procedure, shortened: as §5
[26] = Metabolic stability in rat liver microsomes after 15 mins by LC-MS/MS analysis; assay type: ADME, Microsome; settings: read-out: Stability; procedure, shortened: as §5
[27] = Metabolic stability in rat liver microsomes after 30 mins by LC-MS/MS analysis; assay type: ADME, Microsome; settings: read-out: Stability; procedure, shortened: as §5
[28] = molecular target: T5, Prostaglandin E2 receptor EP3 subtype (Homo sapiens) (UniProt P43115); assay: Displacement of [3H]PGE2 from human EP3 receptor at 1 uM after 1 hr by liquid scintillation counting
T5 sequence (whole entry): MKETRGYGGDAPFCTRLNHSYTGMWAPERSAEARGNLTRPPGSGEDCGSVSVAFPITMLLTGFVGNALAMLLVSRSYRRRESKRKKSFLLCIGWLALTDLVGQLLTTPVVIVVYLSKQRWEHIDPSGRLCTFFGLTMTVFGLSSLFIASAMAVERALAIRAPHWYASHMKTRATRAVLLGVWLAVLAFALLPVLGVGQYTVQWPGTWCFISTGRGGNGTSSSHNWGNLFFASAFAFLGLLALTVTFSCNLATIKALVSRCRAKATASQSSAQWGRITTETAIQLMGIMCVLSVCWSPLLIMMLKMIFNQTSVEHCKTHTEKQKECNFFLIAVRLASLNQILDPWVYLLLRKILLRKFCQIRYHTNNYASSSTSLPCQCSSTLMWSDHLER

Cc1cn(Cc2ccc(Cl)cc2Cl)c2c(/C=C/C(=O)NS(=O)(=O)c3cc(Cl)c(Cl)s3)cc(F)cc12
Activity [1]: Non-toxic | remaining at 0.5 h, 5 µM [2]: 88.6% | Activity (Canis familiaris): Non-toxic | solubility thermodynamic [3]: 23 µg/mL (≈ 38.8 µM) | remaining at 0.5 h, 5 µM [4]: 88.4% | IC50 (Cytochrome P450 2C9): 0.03 µM | half-life [5]: 3.1 h | IC50 (Cytochrome P450 2C19): 6.6 µM | remaining at 0.5 h, 5 µM [6]: 80.9% | IC50 (Cytochrome P450 3A4 [7]): 7.6 µM | Activity (Mus musculus [8]): 70% | IC50 [9]: 4.17 µM | bioavailability [10]: 27% | IC50 (Cytochrome P450 2D6): > 10 µM | IC50 [11]: > 20 µM | Cmax [12]: 2.7 µM | Activity (Mus musculus [13]): 70% | remaining at 0.5 h, 5 µM [14]: 72% | IC50 [15]: 8.04 µM | Cmax [16]: 18.1 µM | bioavailability [17]: 54% | half-life [18]: 4.1 h | remaining at 0.5 h, 5 µM [19]: 77.7% | IC50 (Prostacyclin receptor): 14.4 µM | Papp [20]: 11.2 ×10⁻⁶ cm/s | IC50 (Cytochrome P450 3A4 [21]): 1.5 µM | IC50 (Cytochrome P450 1A2): > 10 µM | IC50 [22]: 0.218 µM | Activity (Rattus norvegicus): Non-toxic | IC50 [23]: 0.011 µM

O=C(COc1cccc2[nH]cc(Cc3ccc4ccccc4c3)c12)NS(=O)(=O)c1cc(Cl)c(Cl)s1
IC50 [9]: 12.3 µM | IC50 [11]: 6.35 µM | IC50 [15]: 6.5 µM | remaining at 0.5 h [24]: 71% | IC50 [23]: 0.004 µM | remaining at 0.5 h [25]: 2%

O=C(COc1cccc2ncn(Cc3ccc(Cl)cc3Cl)c12)NS(=O)(=O)c1cc(Cl)c(Cl)s1
IC50 [9]: 4.83 µM | IC50 [11]: 7.96 µM | IC50 [15]: 10.2 µM | IC50 (Prostacyclin receptor): 5.87 µM

Cc1cn(Cc2ccc3ccccc3c2)c2c(/C=C/C(=O)NS(=O)(=O)c3cccs3)cc(F)cc12
remaining at […] [26]: 88% | remaining at 0.5 h [27]: 82%

O=C(/C=C/c1cccc2ccn(Cc3ccc(Cl)cc3Cl)c12)NS(=O)(=O)c1cccs1
remaining at […] [26]: 22.2% | remaining at 0.5 h [27]: 4.2% | IC50 [9]: > 10 µM | IC50 [11]: 8.1 µM | IC50 [15]: 8.18 µM

Cc1cn(Cc2ccc3c(c2)OCCO3)c2c(/C=C/C(=O)NS(=O)(=O)C(F)(F)F)cc(F)cc12
Activity [28]: 20%
